According to ChEMBL document CHEMBL3286260, “Guanidine-based α2-adrenoceptor ligands: Towards selective antagonist activity” (Eur J Med Chem, 2014):
Activity calls are given as the source filed them. The calls are words filed in the database; no cut-off is given here.

Legend:
[1] = target: T1, Alpha-2A adrenergic receptor (Homo sapiens, UniProt P08913); experiment: Displacement of [3H]RX821002 from alpha2-adrenergic receptor in prefrontal cortex of human brain after 30 mins by liquid scintillation spectrometric analysis; assay type: tissue-based
T1 sequence (P08913 whole entry): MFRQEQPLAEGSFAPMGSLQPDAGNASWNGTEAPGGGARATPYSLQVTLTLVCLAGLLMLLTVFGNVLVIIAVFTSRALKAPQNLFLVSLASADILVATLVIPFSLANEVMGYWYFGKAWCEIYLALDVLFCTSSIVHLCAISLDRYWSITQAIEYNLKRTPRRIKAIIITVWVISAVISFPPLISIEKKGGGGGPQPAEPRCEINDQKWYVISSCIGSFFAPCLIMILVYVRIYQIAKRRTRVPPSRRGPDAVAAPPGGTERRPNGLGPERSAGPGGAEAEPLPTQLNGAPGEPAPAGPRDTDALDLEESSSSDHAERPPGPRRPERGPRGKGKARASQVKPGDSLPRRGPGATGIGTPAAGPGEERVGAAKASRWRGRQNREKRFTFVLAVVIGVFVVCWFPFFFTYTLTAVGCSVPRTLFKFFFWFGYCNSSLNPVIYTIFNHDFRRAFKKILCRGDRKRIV

[2] = target: T2, Alpha-2A adrenergic receptor (Homo sapiens) (UniProt P08913); experiment: Antagonist activity at alpha2-adrenergic receptor in prefrontal cortex of human brain assessed as effect on [35S]GTPgammaS binding after 120 mins by liquid scintillation spectrometric analysis; assay type: functional, tissue-based
T2 sequence (whole entry): T1 sequence (P08913 whole entry)

[3] = target: T2, Alpha-2A adrenergic receptor (Homo sapiens); experiment: Antagonist activity at alpha2-adrenergic receptor in prefrontal cortex of human brain assessed as increase in UK14304 EC50 for [35S]GTPgammaS binding after 120 mins by liquid scintillation spectrometric analysis; assay type: functional, tissue-based
Summary of the method: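 Same [35S]GTPγS membrane assay (120 min, 30 °C, 0.5 nM radioligand, Mg/Na/GDP buffer pH 7.4). UK14304 concentration–response curves (10^-13 to 10^-4 M) run with or without test compound at 10^-5 M. Shift in agonist EC50 taken as the measure of antagonism. Bound label counted by liquid scintillation.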

Row | Compound | Ki [1] | Activity [2] | Activity [3]
1 | CCCNC(=N)Nc1ccc(N(C)C)cc1 | 1120 nM | Active | –
2 | CCOc1ccc(/N=C2/NCC(c3ccco3)N2)cc1 (centres undefined) | 2630 nM | – | –
3 | N=C(NCCO)Nc1ccc2c(c1)CCCC2 | 1740 nM | – | –
4 | CN(C)c1ccc(NC(=N)Nc2ccccc2)cc1 | 389 nM | Active | Active
5 | CCNc1ccc(/N=C2/NCC(C)N2)cc1 (centres undefined) | 12300 nM | – | –
6 | CCOc1ccc(NC(=N)N)cc1 | 141 nM | Active | Active
7 | CN(C)c1ccc(/N=C2/NCC(c3ccco3)N2)cc1 (centres undefined) | 1320 nM | – | –
8 | CCOc1ccc(NC(=N)NCCO)cc1 | 19100 nM | – | –
9 | CCNc1ccc(NC(=N)NCCO)cc1 | 18600 nM | – | –
10 | c1coc(C2CN/C(=N/c3ccc4c(c3)CCCC4)N2)c1 (centres undefined) | 692 nM | Active | –
11 | CCCNC(=N)Nc1ccc2c(c1)OCO2 | 15100 nM | – | –
12 | CCCNC(=N)Nc1ccc(OCC)cc1 | 4270 nM | Active | –
13 | CC1CN/C(=N/c2ccc3c(c2)OCO3)N1 (centres undefined) | 2340 nM | – | –
14 | CN(C)c1ccc(/N=C(/N)NCc2ccco2)cc1 | 214 nM | Active | Active
15 | N=C(NCc1ccco1)Nc1ccc2c(c1)CCCC2 | 513 nM | Active | –
16 | N=C(NCCO)Nc1ccc2c(c1)OCO2 | 11700 nM | Active | –
17 | CCNc1ccc(/N=C2/NCC(c3ccco3)N2)cc1 (centres undefined) | 2190 nM | – | –

Row | Compound | Ki [1] | Activity [2] | Activity [3]
18 | CC1CN/C(=N/c2ccc3c(c2)CCCC3)N1 (centres undefined) | 1000 nM | Active | –
19 | CCNc1ccc(/N=C(/N)NCc2ccco2)cc1 | 1070 nM | Active | –
20 | CCCNC(=N)Nc1ccc(NCC)cc1 | 8320 nM | – | –
21 | COC1(C2=NCCN2)COc2ccccc2O1 (centres undefined) | 1.91 nM | – | –
22 | CCOc1ccc(/N=C2/NCC(C)N2)cc1 (centres undefined) | 14100 nM | – | –
23 | CCOc1ccc(/N=C(/N)NCc2ccco2)cc1 | 1480 nM | Active | –
24 | CN(C)c1ccc(NC(=N)NCCO)cc1 | 1860 nM | Active | –
25 | CCNc1ccc(NC(=N)Nc2ccccc2)cc1 | 4900 nM | – | –
26 | N=C(Nc1ccccc1)Nc1ccc2c(c1)CCCC2 | 263 nM | Active | Active
27 | N=C(Nc1ccccc1)Nc1ccc2c(c1)OCO2 | 4370 nM | – | –
28 | CC1CN/C(=N/c2ccc(N(C)C)cc2)N1 (centres undefined) | 3310 nM | – | –
29 | CCCNC(=N)Nc1ccc2c(c1)CCCC2 | 676 nM | Active | –
30 | CCOc1ccc(N=C2NCCN2)cc1 | 79.4 nM | Active | Active
31 | N=C(NCc1ccco1)Nc1ccc2c(c1)OCO2 | 1510 nM | Active | –
32 | CCOc1ccc(NC(=N)Nc2ccccc2)cc1 | 2240 nM | – | –
33 | c1coc(C2CN/C(=N/c3ccc4c(c3)OCO4)N2)c1 (centres undefined) | 1700 nM | – | –
